Laboratory results taken from article PMC8190911 (ACS Omega, 2021).

Assays:
CYP2E1 = settings: cited from earlier work
red blood cells = assay: Hemolysis assay on rat RBCs; format: cell-based; settings: up to 1 mg/mL, 30 min at 37 °C
In short: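 Blood from control rats drawn into aqueous EDTA and spun at 8000 rpm for 10 min. RBCs washed three times in PBS (pH 7.4) and diluted 1:10. Diluted cells (100 μL) mixed with 900 μL PBS containing test compound at 0.1 to 1 mg/mL. Blank PBS served as negative control and 1% Triton X-100 as positive control. Incubated 30 min at 37 °C with shaking, spun at 4 °C, supernatant absorbance read at 540 nm. % hemolysis scaled between the PBS and Triton absorbances.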

[1] = biological target: urease from Canavalin ensiformis (jack bean) (Canavalia ensiformis, UniProt P07374); assay: Inhibition of urease activity; format: biochemical
Chain of urease from Canavalin ensiformis (jack bean) (P07374 whole entry, looked up): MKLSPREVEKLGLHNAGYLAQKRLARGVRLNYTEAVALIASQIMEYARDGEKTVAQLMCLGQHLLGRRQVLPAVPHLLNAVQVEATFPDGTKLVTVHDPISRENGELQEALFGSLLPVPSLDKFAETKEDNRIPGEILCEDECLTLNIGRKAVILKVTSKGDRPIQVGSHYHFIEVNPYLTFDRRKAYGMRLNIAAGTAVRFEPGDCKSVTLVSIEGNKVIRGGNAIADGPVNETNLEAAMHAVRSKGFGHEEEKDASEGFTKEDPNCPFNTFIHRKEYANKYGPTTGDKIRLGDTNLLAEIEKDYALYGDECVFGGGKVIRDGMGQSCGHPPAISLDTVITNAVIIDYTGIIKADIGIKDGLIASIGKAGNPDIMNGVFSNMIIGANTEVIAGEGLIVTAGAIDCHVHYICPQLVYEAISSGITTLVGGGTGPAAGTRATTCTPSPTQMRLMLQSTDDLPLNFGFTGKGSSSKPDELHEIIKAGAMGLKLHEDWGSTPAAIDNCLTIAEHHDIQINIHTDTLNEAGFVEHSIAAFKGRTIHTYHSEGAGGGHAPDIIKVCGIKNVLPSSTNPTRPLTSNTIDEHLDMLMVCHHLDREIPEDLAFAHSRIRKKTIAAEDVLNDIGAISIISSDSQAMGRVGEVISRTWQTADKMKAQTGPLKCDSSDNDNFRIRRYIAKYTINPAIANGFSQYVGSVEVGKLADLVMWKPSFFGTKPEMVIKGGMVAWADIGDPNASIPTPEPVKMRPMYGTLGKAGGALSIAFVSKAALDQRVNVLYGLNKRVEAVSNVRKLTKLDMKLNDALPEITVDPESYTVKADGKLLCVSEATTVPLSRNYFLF

[2] = biological target: T1, horseradish peroxidase (HRP) (Armoracia rusticana, UniProt P00433); assay: Inhibition of HRP activity; format: biochemical
T1 sequence (P00433 31-338 limits assumed): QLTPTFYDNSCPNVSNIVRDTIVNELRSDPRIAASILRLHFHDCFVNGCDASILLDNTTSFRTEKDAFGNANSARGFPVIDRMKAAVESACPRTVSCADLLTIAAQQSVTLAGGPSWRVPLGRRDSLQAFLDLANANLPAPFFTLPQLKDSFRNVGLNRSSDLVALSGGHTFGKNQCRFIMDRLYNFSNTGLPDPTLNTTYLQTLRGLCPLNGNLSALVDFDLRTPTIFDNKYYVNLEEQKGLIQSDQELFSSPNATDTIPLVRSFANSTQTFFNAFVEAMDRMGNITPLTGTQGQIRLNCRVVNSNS
In short: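 HRP (10 μL) combined with test compound (10 μL, 250–1000 μM) and 100 μL TMB. Reaction started with 0.03% (v/v) H2O2. The blue oxidised TMB product was read at 655 nm and % inhibition calculated against uninhibited activity. Sodium azide at 1000 μM served as reference inhibitor. Performed in triplicate.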

rat splenic lymphocytes = assay: Splenic lymphocyte proliferation with Con-A and HU; format: cell-based; settings: HU 50 μM, rutin or gallic acid 10 μM, Con-A 5 μg/mL, 48 h, MTT
In short: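 Spleens were taken aseptically from control rats into incomplete RPMI and minced through a strainer. Erythrocytes were lysed with 155 mM NH4Cl, 12 mM NaHCO3 and 0.1 mM EDTA, and the cells were washed and resuspended in complete RPMI. Cells were seeded at 2.5 × 10^4 per well, pretreated with test compound plus HU for 1 h at 37 °C, then stimulated with Con-A for 48 h. MTT (2.5 mg/mL, 20 μL) was added for 4 h and absorbance read at 570 nm. Groups were compared by Student's t-test.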

OATP1B3 = settings: read-out: IC50, inhibition of OATP1B3-mediated transport of CCK-8; ref Li et al.; cited from earlier work
[3] = rat; cited from earlier work
[4] = at the concentration range of 250–1000 μM

SMILES	effect on expression of CYP2E1 (CYP2E1)	RBCs lysis (% Hb released relative to positive and negative controls) (red blood cells)	IC50 [1]	inhibition of HRP [2, 4]	effect on proliferation of lymphocytes (rat splenic lymphocytes)	inhibition of HRP ([2]; at a concentration of 1000 μM)	IC50 (OATP1B3)	effect on oral exposure of rosuvastatin [3]
C[C@@H]1O[C@@H](OC[C@H]2O[C@@H](Oc3c(-c4ccc(O)c(O)c4)oc4cc(O)cc(O)c4c3=O)[C@H](O)[C@@H](O)[C@@H]2O)[C@H](O)[C@H](O)[C@H]1O [rutin, Rutin]	enhanced its expression	≤ 5%	780 µM	40–64%	no considerable influence			
[N-]=[N+]=[N-].[Na+] [sodium azide, reference compound]						97%		
O=C(O)c1cc(O)c(O)c(O)c1 [gallic acid]			635 µM	53–70%	significantly elevated the proliferation of lymphocytes		1600 nM	augmented the oral exposure of rosuvastatin
NC(=O)NO [HU, Hydroxyurea, reference compound]					decreased			
